Assay results of several laboratories.
Protocols differ between the studies behind these lines.
Target: Insulin receptor-related protein (INSRR, Homo sapiens, UniProt P14616)

Compound | effect on | technique | concentration | remaining binding
C=CC(=O)N1CCC(C(=O)NCC(=O)N2CCN(c3nc(-c4cnc(N)nc4C(F)F)nc(N4CCOCC4)n3)CC2)CC1 | binding | competition with immobilised ligand | 1 µM | 96%
O=C(Nc1c[nH]nc1C(=O)NC1CCNCC1)c1cc(F)cc(F)c1 | binding | competition with immobilised ligand | 1 µM | 92%
CNC(=O)[C@@H]1CC[C@@H](n2c(-c3ccc4cnccc4c3)nc3ccc(C(=O)NCc4cccc(C(N)=O)c4)cc32)C1 | binding | competition with immobilised ligand | 1 µM | 92%
O=C1CCc2cc(Nc3cc(OC4CCOCC4)c([N+](=O)[O-])cc3Cl)ccc2N1 | cell-free assay | competition with immobilised ligand | 1 µM | 100%
CN(c1nccc(-c2cnn3ncccc23)n1)C1CC1 | binding |  | 1 µM | 100%
NS(=O)(=O)c1cc(NC(=O)C2(c3ccccc3Cl)CC2)ccc1Oc1cccc(Cl)c1 | cell-free assay | competition with immobilised ligand | 1 µM | 95%
CN(C)c1ncc(F)c(-c2cnn3ncccc23)n1 | binding |  | 1 µM | 100%
O=C(c1ccc(Nc2ncc(Cl)c(-c3ccc(Cl)s3)n2)cc1)N1CCC(N2CCCC2)CC1 | binding | competition with immobilised ligand | 1 µM | 23%
FC(F)(F)Oc1cccc(-c2cnc3ccc(-c4ccncc4)nn23)c1 | cell-free assay | competition with immobilised ligand | 5 µM | 96%
CCOCCn1cc(C(=O)Nc2ccc(-n3nc(-c4cccnc4)cc3C(F)(F)F)cn2)ccc1=O | cell-free assay | competition with immobilised ligand | 1 µM | 100%
Cc1cnn2ncc(-c3ccnc(N(C)C)n3)c2c1 | binding |  | 1 µM | 97%
O=C(c1ccc(Nc2nccc(-c3cc4ccccc4s3)n2)cc1)N1CCC(N2CCCC2)CC1 | binding | competition with immobilised ligand | 1 µM | 99%
N[C@@H]1CCN(c2nccc(-c3cnn4ncccc34)n2)C1 | binding |  | 1 µM | 100%
CCC(=O)N[C@H]1CC[C@@H](C(=O)N(C)c2ccc(-c3nc4ccccc4o3)cc2)C1 | cell-free assay | competition with immobilised ligand | 1 µM | 100%
O=C(NCCCN1CCOCC1)c1ccc(Nc2ncc(Cl)c(-c3ccc(Cl)s3)n2)cc1 | binding | competition with immobilised ligand | 1 µM | 59%
CC1CCCN1c1nccc(-c2cnn3ncccc23)n1 (stereo not shown) | binding |  | 1 µM | 100%
COc1ncc2cc3ccccc3nc2c1C#N | cell-free assay | competition with immobilised ligand | 5 µM | 100%
O=C(NCCCC1CCCCC1)c1ccc(CNC(=O)c2cnn(-c3ccccc3)c2C(F)(F)F)cc1 | cell-free assay | competition with immobilised ligand | 0.1 µM | 100%
CN(C)c1nccc(-c2cnc3ncccn23)n1 | binding |  | 1 µM | 82%
C[C@@]1(Cc2ccc(C#N)cc2)C(=O)N(c2cc(Cl)cc(Cl)c2)c2ncc(C(=O)NC3(c4nc(C5CCC5)no4)CC3)n21 | cell-free assay | competition with immobilised ligand | 1 µM | 100%
CN(CCCC(F)(F)F)c1nccc(-c2cnn3ncccc23)n1 | binding |  | 1 µM | 100%
CCN1CCN(Cc2ccc(C(=O)Nc3ccc(C)c(Oc4ccc5c(c4)CC(=O)N5)c3)cc2C(F)(F)F)CC1 | binding | competition with immobilised ligand | 1 µM | 93%
